Experiment: Toxicity liver stage against HepG2, at 10uM
Format: cell-based
Design: test concentration 10 uM, cell line HepG2-A16-CD81EGFP
Settings: human, HepG2-A16-CD81EGFP cells; read-out: INHIBITION
How it was run: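 Uninfected HepG2-A16-CD81EGFP cells, 3 × 10^3 per well, 1536-well, plated on prespotted compound at 10 μM final, parasite-free screening media added to match infected plates; puromycin 10 μM positive, DMSO 0.5% negative; run in parallel with 48 h PbLuc assay at 37 °C, 5% CO2; viability by CellTiter-Glo luminescence, normalized to controls.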

Row | SMILES | cytotoxicity at 10 µM
1 | c1ccc(CN2CCOC[C@H]2c2nc(-c3ccncc3)c[nH]2)nc1 | -0.501%
2 | Cn1ccnc1CN1C[C@@H](F)[C@@H](OCc2nc3cnccc3[nH]2)C1 | 3.39%
3 | O=C(NC[C@H]1OC[C@@H](NC(=O)C2CCCC2)[C@@H]1O)c1ccncc1 | 5.45%
4 | Cc1noc(C)c1C(=O)N1CCC2(CC1)CC(Oc1ccccc1)CO2 (stereo unspecified) | 11.8%
5 | Cc1cc(C(=O)N2CCc3c(CN(C)C(C)C)n[nH]c3C2)[nH]n1 | -133%
6 | CSc1ccc(C2CC(=O)Nc3c2c(=O)[nH]n3C(C)C)cc1 (stereo unspecified) | 6.71%
7 | COc1ccc(C2CC(=O)Nc3c2cnn3C)cc1 (stereo unspecified) | 22%
8 | CC(C)n1ncc2c1NC(=O)CSC2C(C)(C)C (stereo unspecified) | 4.47%
9 | Cc1ccoc1C(=O)N1CC[C@H]2OCC[C@@]2(COCc2ccncc2)C1 | 5.71%
10 | CN1CC(Oc2ccccc2)=NC(SCC(=O)Nc2ccccc2Cl)=N1 | -9.19%
11 | CC(C)S(=O)(=O)N1CCN(C(=O)c2cnn(C)c2Cl)CC1 | 1.6%
12 | Cc1nn(C)c2c(=O)n(CC(=O)Nc3cc(Cl)cc(Cl)c3)nnc12 | 0.976%
13 | Cc1cc2c(cc1C)OC1(C=C2)CCN(CC(=O)N2CCOCC2)CC1 | -10.4%
14 | COCCCNC(=O)C(C)n1nc(-c2ccco2)cc(N)c1=O (stereo unspecified) | 0.152%
15 | CCN(Cc1ccncc1)c1cc(C2CCN2C(C)=O)nc(C)n1 (stereo unspecified) | 5.25%
16 | Cc1ccc(N2CC(c3nccc(C)n3)C2)nn1 | 8.82%
17 | CNc1cc(C)nc(C2COCCN2CCc2ccc(F)cc2)n1 (stereo unspecified) | 3.68%
18 | Cc1nc(CN2CCCC(c3nc(C)n4c(C)c(C)sc34)C2)co1 (stereo unspecified) | -21.7%
19 | O[C@H]1CN(Cc2ccc3c(c2)OCCO3)CC[C@@]12CCCO2 | -2.92%
20 | Cc1nc(C2CCCN2C(=O)Cc2ccc(F)cc2)ncc1C(N)=O (stereo unspecified) | -18.2%
21 | Cc1cccc(C)c1NC(=O)c1n[nH]c(-n2cnnc2)n1 | -10.6%
22 | CS(=O)(=O)N1CCCC(Cc2ccnc3ccncc23)CC1 (stereo unspecified) | -12.8%
23 | Cn1cc(C(=O)N2CCCC(c3cc(O)n(C)n3)C2)cn1 (stereo unspecified) | -21.6%

Row | SMILES | cytotoxicity at 10 µM
24 | Cc1nc(CNC(=O)NC2CC(C)(C)OC2(C)C)sc1C (stereo unspecified) | -3.77%
25 | N#CCCN(CCC#N)C(=O)COC1CCCCC1 | 0.631%
26 | CCS(=O)(=O)CC(=O)Nc1cc(-c2cccc(F)c2F)n[nH]1 | 10.7%
27 | CCSc1cc(C(=O)N(CC(F)F)C(C)C)ccn1 | 4.64%
28 | O=C(NCc1ccc(Br)cc1F)C1(O)CCSCC1 | 6.4%
29 | CN(C(=O)c1ccncc1Cl)c1ccccc1S(C)(=O)=O | 17.6%
30 | COc1ccc2c(c1)CCCN2Cc1nc(C)c(C)o1 | 4.74%
31 | COC(=O)C(O)C1CCN(CCc2ccc(C)cc2)CC1 (stereo unspecified) | 15.2%
32 | Cc1ncc2c(n1)CN(Cc1cccc3c1OCCO3)CC2 | -1.31%
33 | COc1ccc(C(C)NC(=O)Nc2nnc(C)s2)cc1OC (stereo unspecified) | 9.67%
34 | C1CC(NCC2CC2)CN(Cc2noc(C3CC3)n2)C1 (stereo unspecified) | -3.09%
35 | COCCN(C)C(=O)Nc1ccc2c(ccn2CC(=O)N(C)C)c1 | 6.71%
36 | Cn1cc(C(O)CNC(=O)c2cc(Br)ccc2Cl)cn1 (stereo unspecified) | 2.06%
37 | CCN(C(=O)NCCc1ccc(C)cc1C)C(C)CS(C)(=O)=O (stereo unspecified) | 11.3%
38 | Cc1nc2cc(C(=O)N(CCN(C)C)CCN(C)C)ccc2n1C | -9.01%
39 | Cc1nn(CCC#N)c(C)c1CCC(=O)N(C)Cc1ccsc1 | -3.57%
40 | CN(C)C(=O)C1CCN(Cn2ccc(-c3ccc(F)cc3)n2)CC1 | 6.19%
41 | CN1CCN(c2cccc(Cl)c2CNCCS(C)(=O)=O)CC1 | -0.641%
42 | O=C(NCCCNc1ccccn1)NCC1CCS(=O)(=O)C1 (stereo unspecified) | 16%
43 | Cc1noc(C)c1C(=O)N1CCCN(C)c2ccc(Cl)cc21 | 4.61%
44 | COCc1noc(-c2cc(Cl)c3c(c2)OCCCO3)n1 | 0.174%
45 | CN(CCCNC(=O)C1CCCN(C(N)=O)C1)S(C)(=O)=O (stereo unspecified) | -4.76%
46 | CC(CO)NC(=O)c1ccc(NCc2ccccc2)cc1 (stereo unspecified) | -6.63%

Row | SMILES | cytotoxicity at 10 µM
47 | CCC(NC(=O)NCC(=O)NC(C)C)c1cc(F)ccc1F (stereo unspecified) | 0.447%
48 | CCCOc1cc(F)ccc1NC(=O)NCc1noc(C)n1 | 7.83%
49 | CN(C)CCC1CCN(c2cc(N3CCCC3CO)ncn2)CC1 (stereo unspecified) | -6.27%
50 | O=C(NCc1nccs1)N1CCOC(c2ccccc2Cl)C1 (stereo unspecified) | -3.67%
51 | COCCCn1ccc(NCc2ccc(NC(C)=O)cc2)n1 | 2.33%
52 | Cc1nc(C)c(COc2ccc(S(=O)(=O)N(C)C)cc2)s1 | -0.242%
53 | O=C1CCC(C(=O)Nc2cnn(-c3ccccc3Cl)c2)N1 (stereo unspecified) | -7.41%
54 | O=C(OCc1cc(=O)n2cc(Br)ccc2n1)c1ccc2c(c1)OCO2 | -7.37%
55 | Cc1ccc(OCC(=O)N(C)Cc2cccc(F)c2)cn1 | 27.6%
56 | COc1ccc(NC(=O)CNc2cccc3c2CCCC3)c(OC)c1 | 16.5%
57 | COc1ccc(Cn2cc(C(=O)N(C)Cc3ccon3)nn2)cc1 | 5.61%
58 | Cn1c(N2CCOCC2)nc2cc(C(=O)N3CC(O)CO3)ccc21 (stereo unspecified) | 18.5%
59 | Cn1cc(Cl)cc1C(=O)N1CCC2(CCCN(CC3CCC3)C2=O)C1 (stereo unspecified) | 0.407%
60 | CCCc1nc(CN(CC)C(=O)c2ccc(S(C)(=O)=O)cc2)no1 | -5.03%
61 | CSCCc1c(-c2ccccc2)ncn1[C@H]1C[C@@H](C(=O)O)N(C)C1 | 0.471%
62 | CC(C)Cn1cncc1CNC(=O)c1cccc(-n2cnnc2)c1 | -5.54%
63 | Cc1cccc(-c2nc(N)nc3c2CN(C(=O)c2ccncn2)C3C)c1 (stereo unspecified) | 4.65%
64 | NC(=O)c1csc(N2C[C@@H](CN3CCC(O)CC3)[C@@H](CO)C2)n1 | 0.984%
65 | CN(CC(=O)N1CCOCC(CO)C1)Cc1ccccn1 (stereo unspecified) | 0.382%
66 | CCc1nc2c(c(NC3CC3)n1)CCN(C(=O)Cc1nonc1C)CC2 | 2.8%
67 | Cc1nc(CC(=O)N2CCCC[C@H](N(C)C)C2)cs1 | 8.27%
68 | Cc1cc(-n2nc(C3CC3)nc2-c2csnn2)ccn1 | 6.37%
69 | COc1cc(OC)nc(N2CCC3(CC2)OCCCC3O)n1 (stereo unspecified) | 2.67%

Row | SMILES | cytotoxicity at 10 µM
70 | O=C(c1cccc2ccnn12)N1CCC[C@H]1CN1CCCC1 | -144%
71 | Cc1cc(C)cc(CN2CCN(C(=O)CCc3n[nH]c(C)n3)CC2=O)c1 | 0.108%
72 | CCCc1cc(NCc2noc(COC)n2)n2nccc2n1 | 6.48%
73 | COC1CCN(S(=O)(=O)N2CC[C@@](O)(C3CCC3)[C@H](C)C2)CC1 | 6.8%
74 | CCn1ncnc1C1CC(=O)NCc2nc(N)sc21 (stereo unspecified) | -4.78%
75 | c1ccc(Oc2ncccc2CNCc2ccccn2)cc1 | -8.04%
76 | CN(Cc1cccc2ncccc12)C(=O)CCC(F)(F)F | -3.05%
77 | Cc1nn2c(N3CCCC(C#N)C3)cc(-c3ccccc3)nc2c1C (stereo unspecified) | -0.828%
78 | Cc1cc(Cc2ccc(S(=O)(=O)N3CCOCC3)cc2)c(=O)[nH]n1 | -13.1%
79 | CCCNCc1ccc(-c2cc(N)nc3[nH]ccc23)cc1 | 19.8%
80 | CCN(Cc1c(C)nn(C)c1C)C(=O)C1COc2ccccc2C1 (stereo unspecified) | -0.91%
81 | Cc1cc(C(=O)N2CCc3[nH]nc(-c4ccc5c(c4)OCO5)c3C2)no1 | -137%
82 | Cc1nn(CCn2ccnc2-c2cc3n(n2)CCCNC3)c(C)c1Cl | -8.52%
83 | O=C(CCc1ccsc1)N1CCC(Cc2ccc(CO)cc2)C1 (stereo unspecified) | 14.7%
84 | O=C(NCCCc1ccncc1)C1CCCN(Cc2ccco2)C1 (stereo unspecified) | 20.1%
85 | CC(NC(=O)NCCNc1ccccn1)c1cccs1 (stereo unspecified) | 1.48%
86 | CC(C)c1nc(CN2CCCC2Cn2cccn2)no1 (stereo unspecified) | -0.121%
87 | CCc1csc(C2CCCN(C(=O)c3ccco3)C2)n1 (stereo unspecified) | 2.56%
88 | CCc1noc(CN2CCN(c3nccs3)CC2)n1 | -1.46%
89 | O=C(CNc1cc(F)ccc1OCC1CCCO1)N1CCOCC1 (stereo unspecified) | -12.6%
90 | CCc1ncncc1C(=O)N1CCCN(Cc2ccccc2C)CC1 | 0.977%
91 | O=C(COCc1ccco1)Nc1cc(C(F)(F)F)c[nH]c1=O | -2.57%
92 | CCNc1cc2c(nn1)CCN(C(=O)c1ccc(-n3cnnc3)cc1)C2 | -3.51%

Row | SMILES | cytotoxicity at 10 µM
93 | COc1c(C2CCCN2CC(=O)NCc2ccccn2)c(C)nn1C (stereo unspecified) | -0.671%
94 | CC(C)Sc1ncccc1C(=O)NCc1cccc(N(C)C)c1 | -3.42%
95 | COCc1nc(C(=O)N2CCCC(n3ccnc3C(C)C)C2)cs1 (stereo unspecified) | -30.8%
96 | CCC(O)CN1CCN(C(=O)c2sccc2C2CC2)CC1 (stereo unspecified) | -14.6%
97 | CCc1nc(C2CCCN(C(=O)c3cccc(C(N)=O)c3)C2)no1 (stereo unspecified) | -22.2%
98 | CC(C)c1nccn1C1CCCN(C(=O)c2ccc3[nH]cnc3c2)C1 (stereo unspecified) | -8.24%
99 | O=C(CCc1ccc2c(c1)OCO2)N1CCCC(n2cccn2)C1 (stereo unspecified) | -15.8%
100 | CCN(Cc1nc2c(cnn2C)c(=O)[nH]1)Cc1ccccc1C | -10.2%
101 | Cc1noc(C)c1C(=O)NCC(C)N(C)C (stereo unspecified) | -8.4%
102 | Cc1cc(C)n(CC2CCCN2CC(=O)N(C)C)n1 (stereo unspecified) | -7.86%
103 | CN1CCN(C[C@@H]2OC[C@H]3CN(Cc4cccc(F)c4)CC[C@H]32)CC1 | -10.3%
104 | CS(=O)(=O)N1CCOCC2(CCN(C(=O)c3ccncc3)CC2)C1 | 2.78%
105 | Cc1nn(C)c(N(C)C)c1CNC1CCc2c(Cl)cccc21 (stereo unspecified) | -7.07%
106 | COc1ccc(CN2CCn3cc(CNC(=O)C4CCC4)nc3C2)cc1 | 5.42%
107 | O=C(N1CCCC1)N1CC[C@H]2[C@H]1CCN2c1ncccn1 | -1.19%
108 | O=C(CC1CC1)N1C[C@@H]2CCN(c3cccnc3)C[C@@H]2C1 | 4.62%
109 | O=C(c1ccccn1)N1CCn2cnc(COCC3CC3)c2C1 | 11.4%
110 | CN(C)C(=O)[C@H]1C[C@H]2CN(S(=O)(=O)Cc3ccccc3)C[C@@H]1O2 | 4.81%
111 | CNC(=O)[C@H]1C[C@H]2CN(C(=O)NCCc3ccccc3)C[C@@H]1O2 | 2.89%
